The values that follow come from ChEMBL document CHEMBL5260824, “9-Deazapurines as Broad-Spectrum Inhibitors of the ABC Transport Proteins P-Glycoprotein, Multidrug Resistance-Associated Protein 1, and Breast Cancer Resistance Protein” (J Med Chem, 2017).

Assay [1] relates to H69AR. The experiment in a line: Reversal of Daunorubicin resistance in human NCI-H69AR cells assessed as Daunorubicin GI50 at 1 uM measured for 72 hrs by MTT assay. The format is functional. The gist of the method: (§1)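 Reversal assay: resistant lines (A2780/ADR, H69AR, MDCK II BCRP) and parental lines seeded as for MTT assay with modulator solutions of 1, 10 and 100 µM added (final 0.1, 1, 10 µM) and daunorubicin (P-gp, MRP1) or SN-38 (BCRP) at final 10 nM–10 µM. 72 h, MTT read-out; GI50 by variable-slope fit. Resistance factor = resistant/sensitive GI50; potentiation factor = GI50 without/with modulator.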
A general note: Formazan colour is commonly taken as a measure of viable cells.

The nature of assay [2]: Antiproliferative activity against dog MDCK-II-BCRP cells assessed as reduction in cell viability measured for 72 hrs bt MTT assay. In kind it is functional. Conditions: Canis lupus familiaris.
The next assay concerns MDCK-II. The experiment in a line: Antiproliferative activity against dog MDCK-II cells assessed as reduction in cell viability measured for 72 hrs bt MTT assay. The settings on record: Canis lupus familiaris. In kind it is functional.
Assay [3] can be described thus: Sensitization of human A2780 ADR cells expressing P-gp assessed as maximal sensitivity at 10 uM relative to control. The format is functional. The method in brief:
(§2)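 Resistant lines were exposed to daunorubicin (A2780/ADR, H69AR) or SN-38 (MDCK II BCRP) over 10 nM–10 µM final, with or without modulator, for 72 h. Viability was read by MTT. Potentiation factor is GI50 without modulator over GI50 with modulator. Maximal sensitization is pf at 10 µM divided by the native resistance factor, in percent.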

Assay [4] can be described thus: Reversal of drug resistance in dog MDCK-II-BCRP cells expressing BCRP. In kind it is functional, cell-based, Canis lupus familiaris. The method in brief:
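Cells seeded per well (A2780/ADR 8,000; H69AR 20,000; MDCK II BCRP 3,000) with test compound at 1, 10 or 100 µM solutions added before cells. Daunorubicin (P-gp, MRP1) or SN-38 (BCRP) added to final 10 nM–10 µM. 72 h at 37 °C, then MTT viability read at 570 nm. GI50 from variable-slope nonlinear fits, compared with parental lines; three independent experiments in duplicate.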

The subject of assay [5] is H69AR. Briefly: Reversal of Daunorubicin resistance in human NCI-H69AR cells assessed as Daunorubicin GI50 at 10 uM measured for 72 hrs by MTT assay. In kind it is functional. The method in brief:
as §1

Assay [6] relates to H69AR. The experiment in a line: Sensitization of human NCI-H69AR cells expressing MRP1 assessed as maximal sensitivity at 10 uM relative to control. In kind it is functional. The method in brief: as §2
The subject of assay [7] is H69AR. Briefly: Potentiation factor, ratio of GI50 for daunorubicin resistant human NCI-H69AR cells expressing MRP1 cells to GI50 for reversal of daunorubicin resistance in human NCI-H69AR cells assessed as daunorubicin GI50 at 0.1 uM (reference value: 1 uM). The format is functional. The method in brief:
as §1

Assay [8] deals with H69AR. The experiment in a line: Potentiation factor, ratio of GI50 for daunorubicin resistant human NCI-H69AR cells expressing MRP1 cells to GI50 for reversal of daunorubicin resistance in human NCI-H69AR cells assessed as daunorubicin GI50 at 10 uM (reference value: 1 uM). The format is functional. The method in brief:
as §1

Broadly, the GI50 is the concentration at which growth is held to half of that of the control. By EC50 is commonly meant the concentration needed to bring the measured effect to its halfway point. For `N#Cc1cn(CCCc2ccccc2)c2c(N3CCN(CCc4c[nH]c5ccccc45)CC3)ncnc12`, the GI50 in the assay on H69AR [1] stood at 1170 nM; in assay [2] it was 23200 nM; with MDCK-II, 37200 nM; in the assay on H69AR [5] it was 445 nM. For the same molecule, the Activity came to 24% in assay [3] and 81% with H69AR [6]. Besides, in assay [4], the EC50 turned out to be 478 nM. Moreover, the figures for the PF with H69AR [7] and in the assay on H69AR [8] were 1.8 and 8.6, respectively.
